Screens: PubChem BioAssay, The Scripps Research Institute Molecular Screening Center
Most compounds without a hit are left out; they make up all but 2.7% or so of the library.
PAFAH2 inh: inhibitors of human PAFAH2; recombinant PAFAH2, FP-rhodamine activity probe, fluorescence polarization; inhibition, % at 3.39 µM; 340,000 tested, 0.99% active;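 active = inhibition above the mean over all tested compounds plus 3 SD, cut at about 30% in these data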;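 also: inhibitors block probe labeling of enzyme so polarization drops; 0% = enzyme with DMSO and 100% = wells lacking PAFAH2 protein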
ARFGAP1 inh: inhibits rat ARF GTPase activating protein 1 | Arfgap1-stimulated ARF1 GTP hydrolysis, GDP FP detection | inhibition, % at 16.5 µM | 360,000 tested, 0.26% active | AID 651572;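 active = inhibition above a per-plate limit, mean inhibition of low control wells plus 3 SD, cut at about 25% in these data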;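 also: 0% = DMSO wells with enzyme and 100% = wells lacking Arfgap1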
Target sequence (Q62848 1-136 limits assumed): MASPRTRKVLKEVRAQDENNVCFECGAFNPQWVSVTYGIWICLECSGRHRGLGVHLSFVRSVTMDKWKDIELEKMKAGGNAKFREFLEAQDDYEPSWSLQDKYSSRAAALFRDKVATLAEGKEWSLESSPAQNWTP
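Assay system: Rat Arfgap1 GAP domain (His6, aa 1-136), purified enzyme | Buffer or medium: HEPES 25 mM pH 7.5, NaCl 150 mM, MgCl2, DTT | Schedule: GTP hydrolysis reaction 2 h at 25 °C | Signal: FP of antibody-bound GDP Alexa 633 tracer, ex 620/em 688 nm | Measure: Percent inhibition of Arfgap1-stimulated GTP hydrolysis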
PAFAH1B3 FP inh: PAFAH1B3 (human) inhibition; AID 492972; Q15102; recombinant PAFAH1B3, FP-rhodamine probe, fluorescence polarization; 340,000 tested, 0.28% active; inhibition, % at 3.39 µM;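 active = inhibition above the screen-wide average of all tested compounds plus 3 SD, cut at about 25% in these data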;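 also: 0% = enzyme with DMSO only and 100% = wells lacking PAFAH1B3 protein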
Target sequence (Q15102 whole entry, looked up): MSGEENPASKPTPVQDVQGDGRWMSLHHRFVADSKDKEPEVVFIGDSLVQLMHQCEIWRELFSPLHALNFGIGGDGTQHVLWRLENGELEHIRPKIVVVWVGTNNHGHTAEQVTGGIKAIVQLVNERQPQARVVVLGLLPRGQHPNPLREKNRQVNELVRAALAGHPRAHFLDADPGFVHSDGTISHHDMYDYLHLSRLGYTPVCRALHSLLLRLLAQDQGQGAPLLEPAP
ASAP1 GAP inh: blocks human ASAP1-stimulated Arf1 GTP hydrolysis | 360,000 tested, 0.19% active | Q9ULH1 | inhibition, % at 16.5 µM | GDP FP detection; in the data active = inhibition above about 25%;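 also: 0% = vehicle with enzyme and substrate and 100% = no enzyme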
PAFAH1B2 inh: PAFAH1B2 (human) inhibition | P68402 | recombinant PAFAH1B2, FP-rhodamine activity probe, fluorescence polarization | inhibition, % at 3.39 µM | 340,000 tested, 1.2% active;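 active = inhibition above the mean of all tested compounds plus 3 SD, cut at about 24% in these data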;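 also: 0% = enzyme with DMSO and 100% = wells lacking PAFAH1B2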
Target sequence (P68402 whole entry, looked up): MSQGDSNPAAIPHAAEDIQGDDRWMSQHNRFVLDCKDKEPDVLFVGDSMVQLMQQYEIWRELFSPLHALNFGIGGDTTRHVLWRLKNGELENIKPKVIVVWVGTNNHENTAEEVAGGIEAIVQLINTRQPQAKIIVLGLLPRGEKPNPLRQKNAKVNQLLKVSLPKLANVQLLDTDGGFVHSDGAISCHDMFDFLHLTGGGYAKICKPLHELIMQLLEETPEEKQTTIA
pPAFAH FP inh: inhibitors of human plasma PAF acetylhydrolase (pPAFAH). Q13093. recombinant pPAFAH, FP-rhodamine probe fluorescence polarization. inhibition, % at 3.39 µM. 330,000 tested, 1.5% active. AID 463082;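 active = inhibition above the mean inhibition across the screen plus 3 SD, cut at about 25% in these data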;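 also: inhibitors block binding of the rhodamine activity-based probe so polarization drops; 0% = enzyme with DMSO and 100% = wells lacking pPAFAH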
PAFAH2 FP conf: PAFAH2 (human) inhibition, confirmed; AID 493030; inhibition, % at 3.39 µM; 2,300 tested, 65% active; recombinant PAFAH2, FP-rhodamine activity probe, fluorescence polarization; shares compounds with PAFAH2 inh;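 active = mean inhibition over three repeats above a set limit taken from the earlier primary screen, cut at about 30% in these data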;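 also: inhibitor blocks binding of rhodamine activity probe so polarization falls; 0% = enzyme with DMSO and 100% = wells lacking PAFAH2 protein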
The depositor's hits bear a star; nt = not tested or not shown.

SMILES	PAFAH2 inh	ARFGAP1 inh	PAFAH1B3 FP inh	ASAP1 GAP inh	PAFAH1B2 inh	pPAFAH FP inh	PAFAH2 FP conf
Cc1ccsc1C(=O)OCC(=O)NC1CCCC1	63*	-6	-3	-6	3	21	47*
O=C(Nc1ccc(N2CCOCC2)cc1)c1csc(COCCO)n1	nt	6	nt	11	nt	nt	nt
O=C(CCc1nnc(CCCc2ccccc2)o1)NCCc1ccco1	0	-4	5	5	14	6	nt
CN(C)S(=O)(=O)c1ccc(Cl)c(NC(=O)COC(=O)/C=C/c2ccco2)c1	46*	7	1	5	0	2	47*
O=C(/C(=N\Nc1ccc(Br)cc1)Sc1nnnn1-c1ccccc1)c1ccccc1	8	0	11	7	20	0	nt
Cc1ccc(C(=O)O/N=C(\N)Cc2cccs2)cc1[N+](=O)[O-]	36*	-23	5	1	3	13	12
CCN(CC)c1ccc(C(=O)OCC(=O)N2CCCC2)cc1	36*	nt	3	nt	0	11	20
O=C(COC(=O)/C=C/c1ccc(F)cc1)NC1CC1	49*	3	1	7	-1	2	37*
CC1CCCC(NC(=O)COC(=O)c2cccs2)C1C (stereo not drawn)	81*	13	3	-1	0	3	85*
COc1ccc(-c2coc3c(C(=O)NCc4ccc(C(F)(F)F)cc4)cccc23)c(C)c1	nt	-4	nt	-6	nt	nt	nt
Cc1ccc(C)c(NC(=O)C2CCCN(S(=O)(=O)c3c(C)noc3/C=C/N(C)C)C2)c1 (stereo not drawn)	0	-3	7	2	3	-1	nt
O=C(OCC1COc2ccccc2O1)c1ccccc1F (stereo not drawn)	39*	4	4	11	-1	12	24
CCCc1c(O)nc(SC2CC(=O)N(c3ccc(C)c(Cl)c3)C2=O)[nH]c1=O (stereo not drawn)	nt	-3	nt	0	nt	7	nt
NC(=O)COC(=O)c1sc2ccccc2c1Cl	5	8	5	10	6	0	nt
CCc1cc2c(nc1CC)CCCN2S(=O)(=O)c1ccc(C)cc1	nt	-3	nt	6	nt	nt	nt
O=C(OCC(=O)C12CC3CC(CC(C3)C1)C2)c1ccc(CO)cc1	80*	-7	5	19	18	0	83*
COC(=O)CSc1nnc(SCc2ccccc2)s1	2	2	5	-11	9	4	nt
CCOC(=O)C1=C(C(=O)OCC)C2N(Cc3ccc(Br)cc3)c3ccccc3[C@@]23C[C@@H](C(=O)OC)N(S(=O)(=O)c2cccs2)C3=N1 (stereo partly drawn)	nt	-14	nt	6	nt	nt	nt
CNc1ccc(Br)cc(C(=O)/C=C/c2cccc(Cl)c2Cl)c1=O	44*	-6	15	-1	10	nt	15
Cc1cccc(NC(=S)N/N=C/c2cccc(O)c2)c1C	0	-6	6	-18	0	2	nt
CC(C)=CC(=O)OCC(=O)Nc1ccc(F)cc1Cl	47*	1	8	-8	0	7	41*
O=C(NC1CCCC1)C(c1ccccc1)n1c(Cc2cc(F)cc(F)c2)nc2ccccc21 (stereo not drawn)	nt	15	nt	0	nt	nt	nt
CCC(C)NC(=O)COC(=O)c1csc2c1CCCC2 (stereo not drawn)	57*	9	-6	-10	5	6	47*
O=C(COC(=O)c1ccccc1F)Nc1ccc2c(c1)OCCO2	70*	-4	8	7	4	nt	52*
CC(C)[C@@H](C)/C=C/[C@@H](C)[C@H]1CC[C@@H]2[C@]1(C)CCC1[C@]23C=C[C@]2(C[C@@H](O)CC[C@]12C)N(c1cnccn1)O3 (stereo partly drawn)	nt	20	nt	1	nt	nt	nt
SMILES	PAFAH2 inh	ARFGAP1 inh	PAFAH1B3 FP inh	ASAP1 GAP inh	PAFAH1B2 inh	pPAFAH FP inh	PAFAH2 FP conf
O=c1oc(/C=C/c2ccccc2)nc2sc3c(c12)CCC3	66*	6	15	-6	0	6	60*
COc1ccc(-n2nc(N)c3c(=O)oc(N(C)C)nc32)cc1	54*	-3	1	-3	2	18	45*
Cc1nn(Cc2ccccc2)c(Cl)c1C(=O)OCc1nnc(-c2ccccc2)o1	32*	1	6	-10	3	7	23
O=C(COC(=O)CC1CCCC1)Nc1ccccc1[N+](=O)[O-]	57*	4	2	-10	-2	15	51*
O=C(NC(=S)NNC(=O)c1ccccc1O)c1cccc([N+](=O)[O-])c1	42*	-8	19	11	10	17	27
COc1ccc(Cn2ccnc2SCC(=O)Nc2ccccc2F)cc1	6	-4	7	5	13	2	nt
Cc1ccc(NS(=O)(=O)c2ccc(NC(=O)c3ccc(Br)o3)cc2)c(C)c1	-38	7	-19	7	-17	15	nt
Cc1ccc(C(=O)OCC(=O)NCCc2ccccc2)cc1C	57*	-2	1	-2	5	13	33*
CCOC(=O)c1nnn(-c2nonc2-n2cccc2)c1CCl	31*	-3	5	3	1	0	44*
Cc1ccc(Cl)cc1NC(=O)COC(=O)CC1CCCCC1	31*	5	6	-17	11	13	22
O=C(COC(=O)/C=C/c1ccc2c(c1)OCO2)Nc1ccccc1	79*	10	8	-2	9	3	81*
COc1ccccc1C/C(N)=N/OC(=O)c1ccco1	58*	5	6	-1	0	5	62*
Cc1nc(C)c(C(=O)OCC(=O)NCc2ccccc2Cl)s1	70*	0	5	-4	3	12	63*
COc1ccccc1CC(=O)Nc1ccccc1O	58*	1	5	18	-5	2	60*
CCOc1ccc(C(=O)NCC(=O)OCc2nnc(-c3ccccc3)o2)cc1OCC	60*	-2	4	-10	2	1	53*
N#Cc1ccccc1COC(=O)c1ccc2c(c1)OCO2	8	13	0	-15	2	3	nt
O=C(COC(=O)c1cc[n+]([O-])cc1)Nc1ccc(SC(F)F)cc1	-5	14	-10	-3	-2	10	nt
OCc1ccccc1-c1cnc2cccnn12	nt	-10	nt	6	nt	nt	nt
Cc1ccc(C)n1-c1sccc1C(=O)O	46*	nt	9	nt	2	nt	25
CCOc1cc(OCC)cc(C(=O)N2CCC[C@@H]2C(=O)N2CCC[C@@H]2C(=O)NCc2cccc(OC)c2)c1	nt	-2	nt	-1	nt	nt	nt
CC(NC(=O)COC(=O)/C(=C/c1cccs1)c1cccs1)c1ccccc1 (stereo not drawn)	13	-5	4	0	-1	12	nt
